# Shown is part of a subset that was picked to be rich in hits.
# E coli WT exp – E. coli BW25113 growth inhibition, expanded screen; OD600 absorbance; growth inhibition, % at 100 µM; 98,000 compounds, 0.15% hits; AID 710;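 active = growth inhibition above about 50% at one test dose, limit read from the data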;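 also: growth measured after 20 h incubation at 37 °C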
# Ecoli tolC – E. coli tolC mutant growth inhibition; E. coli BW25113 tolC mutant growth, OD615; growth inhibition, % at 10 µM (by protocol); 65,000 compounds, 2.2% hits; AID 573;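 active = growth inhibition at or above a cutoff equal to the mean over every tested compound plus 3 SD, cut at about 60% in these data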;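 also: growth measured after 20 h incubation at 37 °C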
#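 Assay system: tolC-deleted E. coli BW25113. Medium: kanamycin-containing LB broth (50 µg/mL). Dosing: 10 µM final, single dose. Timing: bacterial growth with compound for 20 h at 37 °C. Detection: A615 absorbance measurement. Read-out basis: growth inhibition in percent.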
# CD11b adhes enh – enhancers of human CD11b/CD18 binding to fibrinogen. P05107+P11215. K562 CD11b/CD18 adhesion to fibrinogen, ATPlite luminescence. activation, % at 10 µM. 93,000 compounds, 0.07% hits. AID 1499;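 active = 10 µM primary screen giving 50% or more activity, confirmed by 40% or more on retest at that dose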
# Target sequence (P05107 whole entry, looked up, other chains not shown): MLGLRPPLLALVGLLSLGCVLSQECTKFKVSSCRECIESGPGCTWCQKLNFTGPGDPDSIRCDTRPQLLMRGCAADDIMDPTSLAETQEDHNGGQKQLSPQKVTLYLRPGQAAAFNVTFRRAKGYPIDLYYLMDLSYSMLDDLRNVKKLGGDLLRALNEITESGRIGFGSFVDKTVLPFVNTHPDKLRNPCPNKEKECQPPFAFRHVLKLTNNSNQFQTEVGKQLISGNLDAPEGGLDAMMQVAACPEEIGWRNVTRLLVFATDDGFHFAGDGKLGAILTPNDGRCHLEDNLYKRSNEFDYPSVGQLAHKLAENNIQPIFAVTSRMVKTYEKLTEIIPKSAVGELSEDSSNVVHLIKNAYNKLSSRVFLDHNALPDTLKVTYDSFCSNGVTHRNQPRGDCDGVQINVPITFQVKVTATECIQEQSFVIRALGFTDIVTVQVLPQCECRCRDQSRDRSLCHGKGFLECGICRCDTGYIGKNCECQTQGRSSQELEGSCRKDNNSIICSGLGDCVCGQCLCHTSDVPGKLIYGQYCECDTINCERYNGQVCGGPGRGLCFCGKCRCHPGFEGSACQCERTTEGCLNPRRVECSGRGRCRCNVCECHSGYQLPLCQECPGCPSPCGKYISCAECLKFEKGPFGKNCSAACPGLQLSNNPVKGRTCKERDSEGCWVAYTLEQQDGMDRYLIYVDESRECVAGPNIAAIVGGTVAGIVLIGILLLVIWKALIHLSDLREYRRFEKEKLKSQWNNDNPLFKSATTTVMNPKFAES
# Mac1 fbg inh – blocks human CD11b/CD18 adhesion to fibrinogen; P05107+P11215; K562 CD11b/CD18 adhesion to fibrinogen, ATPlite luminescence; Mn2+ added to activate the integrin; inhibition, % at 10 µM; 93,000 compounds, 0.54% hits; AID 1497;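 active = primary inhibition of 50% or more at 10 µM, then 40% or more on retest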
# Active calls of the source: *; x = no result shown.
SMILES,E coli WT exp,Ecoli tolC,CD11b adhes enh,Mac1 fbg inh
COc1ccc(-n2cnc3cc(NCc4cccs4)ccc32)cc1,-12.0,98.0*,-1.4,7.9
Cc1ccc2[nH]c3c(NCCN4CCOCC4)ncnc3c2c1,12.0,12.1,-2.4,-1.7
COC(=O)Cc1ccc(NC(=S)N2CCN(c3ccc(F)cc3)CC2)cc1,x,x,-0.9,2.6
Cc1ccc(S(=O)(=O)c2ccc(Oc3cccc(C)c3)cc2)cc1,-2.0,x,x,x
Cc1cc(C)c(O)c(-c2cc(C(=O)Nc3ccc(S(=O)(=O)N4CCOCC4)cc3)[nH]n2)c1,-10.0,91.4*,0.1,9.4
CCOC(=O)N1CCN(C(=O)c2cn(CC)c3cc(N4CCN(C)CC4)c(F)cc3c2=O)CC1,100.0*,16.4,x,x
Cn1nc(-c2ccc(C(=O)Nc3cccc(Cl)c3)cc2)c2ccccc2c1=O,2.0,x,3.9,4.8
Cc1nn(-c2ccccc2)c2c1C(=O)N(Cc1ccccc1)C(=O)C(C)(C)C2,0.0,x,x,x
COc1cc(-c2nnc(-c3ccco3)o2)ccc1OCc1ccccc1,-12.0,96.1*,x,x
Cc1ccc(-c2ccc(CCC(=O)O)n2CC2CCCO2)cc1 (stereo unspecified),16.0,x,x,x
C=CCn1c(O)c(C2=c3ccccc3=NC2=O)sc1=Nc1ccc(O)cc1,x,100.0*,x,x
CCOC(=O)Cc1ccc(NC(=O)c2ccc(C(C)(C)C)cc2)cc1,-16.0,x,-5.9,97.9*
O=C(C1CCN(Cc2cc(Cl)ccc2O)CC1)N1CCN(Cc2ccccc2)CC1,4.0,94.8*,x,x
S=c1[nH]c2ccc(Cl)cc2[nH]1,18.0,-20.5,x,x
CCOC(=O)c1c(-c2cccs2)csc1NC(=O)CN1CC(C)OC(C)C1 (stereo unspecified),-15.0,68.2*,12.4,1.6
N=c1c2c(n(Cc3ccc(Cl)c(Cl)c3)c3c1CCC3)CCCC2,24.0,100.0*,-1.2,11.5
O=C(CN(C(=O)CNC(=O)c1ccco1)c1ccc(Cl)c(Cl)c1)NC1CCCCC1,9.0,72.0*,-0.3,-2.2
CCc1nc(C)cn1S(=O)(=O)c1cc(C)c(OC)c(C)c1C,-5.0,x,2.9,79.9*
CN(c1ccccc1)C(c1ccc(F)cc1)c1nnnn1C1CCCC1 (stereo unspecified),-15.0,73.4*,-3.5,-21.8
Cc1csc(NC(=O)c2cccn2C)n1,0.0,x,x,x
Cc1nc2ccc3nc(NC(=O)c4ccc5c(c4)OCCO5)sc3c2s1,0.0,9.5,17.2,-14.4
O=C1c2cc(S(=O)(=O)NCCCO)ccc2-c2ccc(S(=O)(=O)NCCCO)cc21,-2.0,x,-2.3,1.6
O=c1c2c(nc3c(-c4ccc(Cl)cc4)c[nH]n13)CCCC2,-2.0,100.0*,3.6,-13.7
O=C(NCc1ccco1)c1cnn2c1NC(c1ccc(Br)cc1)CC2C(F)(F)F (stereo unspecified),3.0,67.5*,3.6,-14.7
CCc1c(O)nc(SCC(=O)Nc2ccc(C)cc2)n(C2CCCCC2)c1=O,1.0,77.8*,1.7,31.9
SMILES,E coli WT exp,Ecoli tolC,CD11b adhes enh,Mac1 fbg inh
O=c1c2c(nc3cc(-c4cccc(Cl)c4)[nH]n13)CCC2,3.0,x,x,x
COC(=O)Cc1ccc(NC(=O)c2ccc(C)c(C)c2)cc1,10.0,x,-6.8,11.1
COCCn1nnnc1C(c1ccc(Cl)cc1)N1CCSCC1 (stereo unspecified),-10.0,-17.5,2.1,18.9
CN(C)C(=O)NC(Nc1ccc(Cl)cc1Cl)C(Cl)(Cl)Cl (stereo unspecified),11.0,x,-1.4,-12.1
N#CC1=C(SCC(=O)c2cc3ccccc3oc2=O)NC(=O)C(C#N)C12CCCC2 (stereo unspecified),-2.0,60.7*,-0.2,1.1
Cc1ccccc1NC(=O)c1c(-c2ccccc2)noc1C,-1.0,0.6,-2.2,-3.7
COc1cccc(N2CCN(c3c4c(nc5ncnn35)CCC4)CC2)c1,-6.0,5.1,-5.0,51.4*
COc1ccc(Cl)cc1C(=O)NNC(=S)NC(=O)c1cc(-c2ccccc2)nc2ccccc12,-10.0,x,62.4*,16.1
O=C(NCc1ccco1)C(C(=O)c1ccc(F)cc1)n1ccccc1=O (stereo unspecified),8.0,96.9*,-8.3,3.7
COc1ccc(-c2cnc(N)nc2-c2ccc(OC)cc2O)cc1,3.0,7.4,-6.2,-8.5
O=C(NCc1cn(-c2ccccc2)nc1-c1ccc(F)cc1)c1cccc([N+](=O)[O-])c1,x,x,3.1,15.1
COc1cc(NS(=O)(=O)c2ccc(N/C=C(\C=O)c3nc4ccccc4o3)cc2)nc(OC)n1,x,x,0.0,8.1
CNS(=O)(=O)c1cnccc1N1CCN(c2cccc(C(F)(F)F)c2)CC1,12.0,x,x,x
Oc1ccc2c(c1)oc1cc(O)ccc12,35.0,100.0*,x,x
CCn1c2ccccc2c2nc3cc(S(=O)(=O)N4CCOCC4)ccc3nc21,-2.0,8.3,-3.8,57.4*
Cc1cc2oc(C(=O)N(Cc3ccccc3)C3CCS(=O)(=O)C3)cc(=O)c2cc1Cl (stereo unspecified),-12.0,x,-1.5,-19.0
O=c1[nH]c2ccc(S(=O)(=O)N3CCN(c4ccccc4F)CC3)cc2s1,-5.0,99.5*,-7.2,74.4
CC1(C)CC(=O)C2=C(C1)NC(SCC(=O)Nc1ccccc1)=C(C#N)C21CCCCC1,0.0,6.3,5.1,0.4
O=C(CSc1n[nH]c(-c2ccco2)n1)N1c2ccccc2Sc2ccccc21,0.0,73.2*,0.7,6.8
Oc1ccc(Cl)cc1-c1cc(-c2cccc(Br)c2)n[nH]1,-8.0,x,33.1,15.8
Cc1cccc2cc(CN(CC3CCCO3)C(=O)NC3CCCCC3)c(=O)[nH]c12 (stereo unspecified),9.0,19.9,0.1,15.8
CCCCCc1ccc(CC(=O)Nn2c(C)nc3ccccc3c2=O)cc1,-2.0,x,-3.3,88.0*
CCCn1c(SCC(=O)Nc2ccccc2N2CCCCC2)nc2c1c(=O)n(C)c(=O)n2C,-12.0,64.8*,6.6,17.3
O=S(=O)(Nc1cccc2cccnc12)c1ccc(S(=O)(=O)N2CCCC2)cc1,-4.0,81.2*,-3.0,12.0
COC(=O)C1=C(N)c2c(F)cccc2C1(C#N)c1ccc(F)cc1 (stereo unspecified),2.0,x,-1.1,3.9
SMILES,E coli WT exp,Ecoli tolC,CD11b adhes enh,Mac1 fbg inh
c1ccc(Nc2nc(-c3cccs3)cs2)nc1,4.0,100.0*,x,x
Clc1cccc(NCc2nnc(SCc3ccccc3)o2)c1,7.0,98.8*,7.6,-8.0
O=C(NCc1ccco1)c1cnn2c1NC(c1ccccc1)CC2C(F)(F)F (stereo unspecified),10.0,11.4,1.9,6.9
c1ccc(Nc2nc(-c3cccnc3)cs2)nc1,-2.0,-24.3,x,x
CCC1CCCCN1S(=O)(=O)c1ccc2c(c1)CCN2C(=O)C1CCC1 (stereo unspecified),-6.0,83.9*,x,x
Cc1cccc(C)c1NC(=O)c1c(C)nn(-c2ccccc2)c1Cl,0.0,x,2.4,-15.1
CCCNCC1COc2ccccc2O1 (stereo unspecified),1.0,x,-2.0,19.2
CC(C)CN1C(=S)SC(C)(C)C1n1oc(=O)n(-c2ccc(Cl)cc2)c1=O (stereo unspecified),-4.0,x,-2.5,35.3
Cc1ccc(NC(=O)c2ccc(OC(=O)COc3cccc(Cl)c3)cc2)cc1,x,x,39.9,-25.3
CCOC(=O)c1sc(NC(=O)c2c(C)nn(Cc3ccccc3)c2C)cc1C,-12.0,70.5*,-9.2,92.4
